# In PubChem BioAssay AID651654 (Broad Institute, 2012):
# Where “and” joins values, the source holds several entries; their conditions need not be identical. Identical values can stand only once. The whole screen tested about 360,000 compounds, of which about 740 (0.21%) were called active.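 How the source made its calls: active means mean lysis activity across replicates of at least 80%, whatever share of replicates individually reach that level; inactive means mean lysis activity below 80%.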 For the sample, actives were picked, then their nearest neighbours and some compounds at random. Some compounds were tested as several samples or in several runs, with calls that do not always agree.
# Assay: fungicidal lysis via adenylate kinase leakage – AK release luminescence, single concentration, primary screen (AID 651654)
# Settings: C. neoformans lysis, 4 h, at 15 µM, stronger effect = higher value
# Method in brief: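 Assay system: C. neoformans cells. Amount: yeast cell density of 5 × 10^6 cells/mL. Technique: AK luminescence. Buffer or medium: YPD. Times: static 4 h at 37 °C with compound, 1 h detection. Dosing: single-point compound dose. Read-out: lysis from increased AK signal.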
row,SMILES,lysis activity
1,C[C@H]1CN([C@@H](C)CO)C(=O)CCCn2nncc2CO[C@H]1CN(C)C(=O)Oc1ccccc1,-2.79% (inactive) and -0.658% (inactive) and 0.85% (inactive)
2,C[C@H](CO)N1C[C@H](C)[C@H](CN(C)C(=O)Oc2ccc3ccccc3c2)OCc2cnnn2CCCC1=O,-8.92% (inactive)
3,COc1cccc(C(c2nnnn2-c2ccc3c(c2)OCCO3)N2CCC3(CC2)C(=O)NCN3c2ccccc2)c1OC (stereo not given),-24.5% (inactive)
4,C[C@H]1CN([C@@H](C)CO)C(=O)CCCn2nncc2CO[C@H]1CN(C)C(=O)Oc1cccc2ccccc12,5.65% (inactive) and 82.4% (active) and -0.095% (inactive)
5,O=C(Cc1ccccc1)N1CCCCN2[C@H](C1)[C@H](c1ccc(C#CC3(O)CCCC3)cc1)[C@@H]2CO,-1.31% (inactive)
